Results as given in article PMC6779328 (Bioorganic & medicinal chemistry, 2019).
Converted amounts (≈) assume the structure as drawn.

Assays:
[1] = system: MRSA ATCC BAA-44; test: MIC by broth microdilution, MRSA BAA-44; type: cell-based, Staphylococcus aureus; settings: MRSA BAA-44, compound alone
[2] = system: HeLa cells; test: HeLa growth inhibition; type: cell-based, human
[3] = system: MRSA-252; test: MIC, MRSA-252; type: cell-based, Staphylococcus aureus
[4] = system: B.subtilis NR-607; test: MIC, B.subtilis NR-607; type: cell-based
[5] = system: E.faecium HM-460; test: MIC, E.faecium HM-460; type: cell-based
[6] = system: E.faecium 28977; test: MIC, E.faecium 28977; type: cell-based
[7] = system: MSSA; test: MIC, MSSA; type: cell-based, S. aureus
[8] = system: MRSA ATCC BAA-44; test: Minimum re-sensitizing concentration; type: cell-based, Staphylococcus aureus; settings: MRSA BAA-44, cefazolin
Procedure, shortened: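 MRSA ATCC BAA-44. The test compound was combined with cefazolin, and the minimum resensitizing concentration (MRC) was reported in μg/mL. MIC alone was determined by standard CLSI broth microdilution. MIC and MRC values were confirmed in triplicate. RMA activity was expressed as the ratio MIC/MRC.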

[9] = Staphylococcus aureus, ATCCBAA44|BAA44|MRSA

Row | Compound | RMA activity (in words) [8] | also measured
1 | 1-((6-chloro-2-(6-chlorobenzo[d]thiazol-2-yl)-2,3,4,9-tetrahydro-1H-pyrido[3,4-b]indol-4-yl)methyl)guanidine hydrochloride [12g] | – | MIC [1]: 2 µg/mL; GI50 ([2]; 24 h): 14.1 µg/mL; MIC [3]: 2 µg/mL; MIC [4]: 2 µg/mL; MIC [5]: 4 µg/mL; MIC [6]: 2 µg/mL; MIC [7]: 0.5 µg/mL
2 | 6-Chloro-N-[3-(trifluoromethyl)phenyl]-1,3,4,9-tetrahydro-2H-pyrido[3,4-b]indole-2-carbothioamide [5c] | – | MIC [1]: 2 µg/mL
3 | Nc1cc(Cl)c2nc(N3CCc4c([nH]c5ccc(Cl)cc45)C3)sc2c1 [4ad, 4-Chloro-2-(6-chloro-1,3,4,9-tetrahydro-2H-pyrido[3,4-b]indol-2-yl)-1,3-benzothiazol-6-amine] | good RMA activities | –
4 | Cl.NCC(=O)Nc1cc(Cl)c2nc(N3CCc4c([nH]c5ccc(Cl)cc45)C3)sc2c1 [4ae, 2-amino-N-(4-chloro-2-(6-chloro-1,3,4,9-tetrahydro-2H-pyrido[3,4-b]indol-2-yl)benzo[d]thiazol-6-yl)acetamide hydrochloride] | – | antibacterial activity, MIC (in words) [1]: excellent MICs
5 | FC(F)(F)c1cccc2sc(N3CCc4c([nH]c5ccc(Cl)cc45)C3)nc12 [4af, 6-Chloro-2-[4-(trifluoromethyl)-1,3-benzothiazol-2-yl]-2,3,4,9-tetrahydro-1H-pyrido[3,4-b]indole] | good RMA activities | GI50 worse than R^9-Cl analog 4w [2]: 3 fold
6 | CNc1cc(C(F)(F)F)c2nc(N3CCc4c([nH]c5ccc(Cl)cc45)C3)sc2c1 [4ai, 2-(6-Chloro-1,3,4,9-tetrahydro-2H-pyrido[3,4-b]indol-2-yl)-N-methyl-4-(trifluoromethyl)-1,3-benzothiazol-6-amine] | good RMA activities | –
7 | Cl.NCCNc1cc(C(F)(F)F)c2nc(N3CCc4c([nH]c5ccc(Cl)cc45)C3)sc2c1 [4aj, N1-(2-(6-chloro-1,3,4,9-tetrahydro-2H-pyrido[3,4-b]indol-2-yl)-4-(trifluoromethyl)benzo[d]thiazol-6-yl)ethane-1,2-diamine hydrochloride] | – | antibacterial activity, MIC (in words) [1]: excellent MICs
8 | Clc1ccc2[nH]c3c(c2c1)CCN(c1nc2ccccc2s1)C3 [4b, 2-(1,3-Benzothiazol-2-yl)-6-chloro-2,3,4,9-tetrahydro-1H-pyrido[3,4-b]indole] | no RMA activity | –
9 | Cc1ccc2nc(N3CCc4c([nH]c5ccc(Cl)cc45)C3)sc2c1 [4c, 6-Chloro-2-(6-methyl-1,3-benzothiazol-2-yl)-2,3,4,9-tetrahydro-1H-pyrido[3,4-b]indole] | no RMA activity | –
10 | Clc1ccc2[nH]c3c(c2c1)CCN(c1nc2ncccc2s1)C3 [4d, 6-Chloro-2-([1,3]thiazolo[4,5-b]pyridin-2-yl)-2,3,4,9-tetrahydro-1H-pyrido[3,4-b]indole] | abolished | –
11 | FC(F)(F)c1cnc2nc(N3CCc4c([nH]c5ccc(Cl)cc45)C3)sc2c1 [4e, 6-Chloro-2-[6-(trifluoromethyl)[1,3]thiazolo[4,5-b]pyridin-2-yl]-2,3,4,9-tetrahydro-1H-pyrido[3,4-b]indole] | abolished | –
12 | CCOC(=O)C1c2[nH]c3ccc(Cl)cc3c2CCN1c1nc2ccc(Cl)cc2s1 (stereo not shown) [4l, Ethyl 6-chloro-2-(6-chloro-1,3-benzothiazol-2-yl)-2,3,4,9-tetrahydro-1H-pyrido[3,4-b]indole-1-carboxylate] | abolished | –
13 | COC(=O)C1Cc2c([nH]c3ccc(Cl)cc23)CN1c1nc2ccc(Cl)cc2s1 (stereo not shown) [4m, Methyl 6-chloro-2-(6-chloro-1,3-benzothiazol-2-yl)-2,3,4,9-tetrahydro-1H-pyrido[3,4-b]indole-3-carboxylate] | abolished | MIC [1]: >64 µg/mL
14 | CCn1c2c(c3cc(Cl)ccc31)CCN(c1nc3ccc(Cl)cc3s1)C2 [4o, 6-Chloro-2-(6-chloro-1,3-benzothiazol-2-yl)-9-ethyl-2,3,4,9-tetrahydro-1H-pyrido[3,4-b]indole] | abolished | –
15 | Clc1ccc2[nH]c3c(c2c1)CCN(c1nc2ccc(Br)cc2s1)C3 [4p, 2-(6-Bromo-1,3-benzothiazol-2-yl)-6-chloro-2,3,4,9-tetrahydro-1H-pyrido[3,4-b]indole] | retained the RMA activity | –
16 | FC(F)(F)Oc1ccc2nc(N3CCc4c([nH]c5ccc(Cl)cc45)C3)sc2c1 [4t, 6-Chloro-2-[6-(trifluoromethoxy)-1,3-benzothiazol-2-yl]-2,3,4,9-tetrahydro-1H-pyrido[3,4-b]indole] | lost the RMA activity completely | –
17 | Clc1ccc2[nH]c3c(c2c1)CCN(c1nc2cccc(Cl)c2s1)C3 [4u, 6-Chloro-2-(7-chloro-1,3-benzothiazol-2-yl)-2,3,4,9-tetrahydro-1H-pyrido[3,4-b]indole] | reduced RMA activity | –
18 | Clc1ccc2sc(N3CCc4c([nH]c5ccc(Cl)cc45)C3)nc2c1 [4v, 6-Chloro-2-(5-chloro-1,3-benzothiazol-2-yl)-2,3,4,9-tetrahydro-1H-pyrido[3,4-b]indole] | no RMA activity | –
19 | Clc1ccc2[nH]c3c(c2c1)CCN(c1nc2c(Cl)cccc2s1)C3 [4w, 6-Chloro-2-(4-chloro-1,3-benzothiazol-2-yl)-2,3,4,9-tetrahydro-1H-pyrido[3,4-b]indole] | maintained similar RMA activity | –
20 | Clc1cc(Cl)c2nc(N3CCc4c([nH]c5ccc(Cl)cc45)C3)sc2c1 [4x, 6-Chloro-2-(4,6-dichloro-1,3-benzothiazol-2-yl)-2,3,4,9-tetrahydro-1H-pyrido[3,4-b]indole] | – | antibacterial activity, MIC (in words) [1]: excellent MICs
21 | Clc1ccc2[nH]c3c(c2c1)CCN(c1nc2c(Cl)c(Cl)c(Cl)cc2s1)C3 [4y, 6-Chloro-2-(4,5,6-trichloro-1,3-benzothiazol-2-yl)-2,3,4,9-tetrahydro-1H-pyrido[3,4-b]indole] | – | antibacterial activity, MIC (in words) [1]: excellent MICs
22 | Cc1nnc(SCC2=C(C(=O)O)N3C(=O)[C@@H](NC(=O)Cn4cnnn4)[C@H]3SC2)s1 [Cefazolin, reference compound] | – | MIC [1, 9]: 256 µg/mL (≈ 563 µM)
23 | CO/N=C(\C(=O)N[C@@H]1C(=O)N2C(C(=O)O)=C(COC(N)=O)CS[C@H]12)c1ccco1 [Cefuroxime, reference compound] | – | MIC [1]: 256 µg/mL (≈ 603 µM); MIC [1, 9]: 128 µg/mL (≈ 302 µM)
24 | O=C(O)C1CN(c2nc3ccc(Cl)cc3s2)Cc2[nH]c3ccc(Cl)cc3c21 (stereo not shown) [compound 8, 6-Chloro-2-(6-chlorobenzo[d]thiazol-2-yl)-2,3,4,9-tetrahydro-1H-pyrido[3,4-b]indole-4-carboxylic acid] | significantly decreased or abolished | –
25 | CN(C)C(=O)C1CN(c2nc3ccc(Cl)cc3s2)Cc2[nH]c3ccc(Cl)cc3c21 (stereo not shown) [compound 9, 6-Chloro-2-(6-chlorobenzo[d]thiazol-2-yl)-N,N-dimethyl-2,3,4,9-tetrahydro-1H-pyrido[3,4-b]indole-4-carboxamide] | significantly decreased or abolished | –
